The nature of assay [1]: reducers of endogenous Her2 protein level, primary screen, SKBR3 breast tumor cells, AlphaScreen, ATP viability (AID 461;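 active = Her2 level under about 52% in both replicate screens, with viability over 70% of control, limit read from the data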;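 as to Her2 level: lower value means less Her2 protein in the cells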;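 as to viability: percent of carrier control wells set as 100% viability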). The conditions noted are these: 18-24 h, measured here: SKBR3 viability, ATP luminescence, at 10 µM.
The target in assay [2] is Receptor tyrosine-protein kinase erbB-2 (Homo sapiens) (UniProt P04626). The description is as above. The conditions noted are these: 18-24 h, at 10 µM, stronger effect = lower value.
Assay [3] can be described thus: SK-BR-3 cell growth inhibitors, pilot screen, 24 h, human (AID 572;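 active = viability at or below 10% of carrier control in both of two separate runs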;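 also: compound exposure lasted between 18 and 24 h rather than exactly 24 h; 100% = carrier-treated control wells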). The conditions noted are these: SK-BR-3 viability, CellTiter-Glo luminescence, at 10 µM, stronger effect = lower value. (Cellular ATP, detected with luciferase, serves as a proxy for viable cell number.)
Assay [4] can be described thus: HUVEC growth inhibition – cell-based, human, primary screen (AID 575;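 active = viability at or below 30% in both replicate assays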;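 also: 100% = median of untreated cell wells with 0.1% DMSO on each plate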). Particulars: HUVEC proliferation, CellTiter-Glo luminescence, 72 h; at 10 µM; stronger effect = lower value. The gist of the method: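 Material: primary human umbilical vein endothelial cells / Schedule: 72 h exposure, 37 °C, 5% CO2, 30 min RT equilibration / Signal: ATP-based CellTiter-Glo luminescent read / Read-out basis: percent of median DMSO-control luminescence / Control set: 32 DMSO-only cell-control wells (high), 32 MePR drug-control wells (low) per plate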

Assay [5] is described as follows: growth inhibitors of H69AR lung tumor, primary screen, human, duplicate replicates (AID 580;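 active = viability at or under a set limit in both replicates, limit being median viability minus 3 SD, cut at about 48% in these data, passing the limit was not always enough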;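 also: 100% = mean luminescence of untreated wells and 0% = no signal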). The conditions noted are these: H69AR lung tumor cells viability, ATP luminescence, 72 h; at 10 µM; stronger effect = lower value.
Assay [6] is described as follows: reversal of MRP1-mediated doxorubicin resistance, pilot screen, H69AR cells, doxorubicin co-treatment (AID 601). The conditions noted are these: CellTiter-Glo, 72 h, at 10 µM; for differential viability (reversal): stronger effect = higher value.
Assay [7] in a line: 384-well plate pilot, post-Golgi transport modulator project, inhibition of yeast transport mutant growth (AID 636; in the data active = inhibition above about 31%). The conditions noted are these: absorbance 615 nm, about 18 h, stronger effect = higher value.
The nature of assay [8]: growth suppression of yeast trafficking mutant, preliminary HTS, modulators of trafficking downstream of Golgi apparatus project, 1536-format plate, OD 615 nm (AID 637; in the data active = inhibition above about 30%). The conditions noted are these: yeast transport mutant growth, absorbance 615 nm, 18 h; stronger effect = higher value.
Where [9] appears, read: H69AR cells + 2 uM doxorubicin, measured here: viability with 2 uM doxorubicin, stronger effect = lower value.
Where [10] appears, read: H69AR cells, compound alone cytotoxicity.

Calls of active or inactive are those of the source.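 The calls were made as follows, unless noted: active = viability loss from added drug above about 55%, and viability with drug at most 40%, in both replicates (limit read from the data, passing the limit was not always enough); inconclusive = both conditions met in only one replicate; inactive = neither replicate meets both conditions.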

Receptor tyrosine-protein kinase erbB-2 (Homo sapiens), sequence (P04626 whole entry, looked up): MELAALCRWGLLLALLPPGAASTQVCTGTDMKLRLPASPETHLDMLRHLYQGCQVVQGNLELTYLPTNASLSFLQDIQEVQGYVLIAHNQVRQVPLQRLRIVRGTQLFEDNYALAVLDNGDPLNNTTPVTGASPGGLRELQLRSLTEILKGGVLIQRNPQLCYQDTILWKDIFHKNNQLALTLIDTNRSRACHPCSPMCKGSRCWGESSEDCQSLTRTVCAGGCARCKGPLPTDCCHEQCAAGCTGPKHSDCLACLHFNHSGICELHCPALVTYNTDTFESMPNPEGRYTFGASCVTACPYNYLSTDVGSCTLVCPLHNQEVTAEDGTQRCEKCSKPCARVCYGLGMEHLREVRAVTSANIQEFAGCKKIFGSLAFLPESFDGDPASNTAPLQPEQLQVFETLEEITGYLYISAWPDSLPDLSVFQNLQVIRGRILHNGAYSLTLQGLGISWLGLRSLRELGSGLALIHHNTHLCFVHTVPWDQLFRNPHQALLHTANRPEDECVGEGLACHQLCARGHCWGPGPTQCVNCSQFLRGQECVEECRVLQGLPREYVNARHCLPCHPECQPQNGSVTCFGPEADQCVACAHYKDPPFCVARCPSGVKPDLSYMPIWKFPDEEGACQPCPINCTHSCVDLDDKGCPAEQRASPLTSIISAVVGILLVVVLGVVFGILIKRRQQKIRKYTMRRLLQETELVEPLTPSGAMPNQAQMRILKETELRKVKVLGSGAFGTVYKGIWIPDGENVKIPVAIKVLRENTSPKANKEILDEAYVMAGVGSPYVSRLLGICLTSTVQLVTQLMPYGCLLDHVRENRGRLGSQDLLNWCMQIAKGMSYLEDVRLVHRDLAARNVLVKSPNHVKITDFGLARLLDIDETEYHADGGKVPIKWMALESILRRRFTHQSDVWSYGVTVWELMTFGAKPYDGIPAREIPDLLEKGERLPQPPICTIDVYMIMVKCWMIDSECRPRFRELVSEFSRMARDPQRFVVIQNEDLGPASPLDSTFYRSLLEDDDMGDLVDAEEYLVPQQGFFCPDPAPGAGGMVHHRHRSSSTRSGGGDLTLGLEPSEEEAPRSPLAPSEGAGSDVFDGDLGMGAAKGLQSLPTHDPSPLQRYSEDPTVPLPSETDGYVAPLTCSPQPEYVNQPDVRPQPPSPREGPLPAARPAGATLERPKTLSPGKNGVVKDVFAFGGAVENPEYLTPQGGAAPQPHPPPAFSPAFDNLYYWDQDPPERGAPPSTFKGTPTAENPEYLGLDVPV

Regarding `CN(CC(=O)NCCC1=CCCCC1)S(=O)(=O)c1ccc2c(c1)CCC(=O)N2`, the viability is 79% in assay [1]; 79% (inactive) in assay [3]; 91.3% (inactive) in assay [4]; 110% (inactive) in assay [5]; 91.7% in assay [6] (setting [9]); 110% in assay [6] (setting [10]). For the same compound, the Her2 level in assay [2] is 113% (inactive). In assay [6] (H69AR cells + 2 uM doxorubicin), the differential viability (reversal) is 18% (inactive). Further, the inhibition in assay [7] is -2.27% (inactive); in assay [8], -1.48% (inactive).

On to `CC(C)CC(=O)Nc1ccccc1-c1nnn(CC(=O)N2CCOCC2)n1`, for which the viability in assay [1] is 102%; in assay [3], 102% (inactive); in assay [4], 87.8% (inactive); in assay [5] it was 86.8% (inactive); in assay [6] (setting [9]), 88.5%; in assay [6] (setting [10]) it was 86.8%. In addition, the Her2 level in assay [2] is 92% (inactive). Further, the differential viability (reversal) in assay [6] (H69AR cells + 2 uM doxorubicin) is -1.72% (inactive). Also, the figures for the inhibition in assay [7] and in assay [8] were -5.87% (inactive) and -1.77% (inactive), respectively.

Regarding `Cn1c(=O)c2c(nc(N3CCCCC3)n2CCSc2nc3ccccc3o2)n(C)c1=O`, the viability in assay [1] was 100%; in assay [3], 100% (inactive); in assay [4], 88.4% (inactive); in assay [5] it was 82.2% (inactive); in assay [6] (setting [9]), 80.4%; in assay [6] (setting [10]) it was 82.2%. Further, the Her2 level in assay [2] was 105% (inactive). Also, in assay [6] (H69AR cells + 2 uM doxorubicin), the differential viability (reversal) is 1.8% (inactive). Further, the inhibition in assay [7] is -0.67% (inactive); in assay [8], -6.39% (inactive).

In the case of `Cc1ccc(C2Nc3ccccc3-c3nc4ccccc4n32)o1` (stereo not given), the viability in assay [1] was 97%; in assay [3] it was 97% (inactive); in assay [4], 54.4% (inactive); in assay [5] it was 38.3% (active); in assay [6] (setting [9]), 56.4%; in assay [6] (setting [10]), 38.3%. The Her2 level in assay [2] is 89.5% (inactive). Besides, the differential viability (reversal) in assay [6] (H69AR cells + 2 uM doxorubicin) is -18.1% (inactive). For the same compound, the inhibition in assay [7] is -1.37% (inactive); in assay [8], 4.44% (inactive).

On to `CC(C(=O)N1CCCCC1)n1ncn2cccc2c1=O` (stereo not given), for which the viability in assay [1] was 93.5%; in assay [3], 93.5% (inactive); in assay [4], 94.2% (inactive); in assay [5], 102% (inactive); in assay [6] (setting [9]), 85.1%; in assay [6] (setting [10]), 102%. The Her2 level in assay [2] is 93.5% (inactive). Further, the differential viability (reversal) in assay [6] (H69AR cells + 2 uM doxorubicin) is 17.3% (inactive). Besides, the values for the inhibition in assay [7] and in assay [8] were -1.58% (inactive) and -2.91% (inactive), respectively.

As for `CCOC(=O)CSC1=C(C#N)C(=O)NC(c2ccc(OC)c(OC)c2)S1` (stereo not given), the viability in assay [1] was 104%; in assay [3], 104% (inactive); in assay [4], 74.6% (inactive); in assay [5] it was 97.2% (inactive); in assay [6] (setting [9]), 99%; in assay [6] (setting [10]), 97.2%. In addition, the Her2 level in assay [2] was 99% (inactive). In addition, the differential viability (reversal) in assay [6] (H69AR cells + 2 uM doxorubicin) was -1.72% (inactive). Further, the results for the inhibition in assay [7] and in assay [8] were -4.79% (inactive) and 0.16% (inactive), respectively.

`Cn1c2c(c(=O)n(C)c1=O)C(CC(=O)Nc1ccccc1)C(=O)N2` (stereo not given): the viability in assay [1] is 106%; in assay [3], 106% (inactive); in assay [4] it was 106% (inactive); in assay [5], 108% (inactive); in assay [6] (setting [9]), 86.4%; in assay [6] (setting [10]), 108%. Besides, the Her2 level in assay [2] is 78.5% (inactive). In assay [6] (H69AR cells + 2 uM doxorubicin), the differential viability (reversal) was 21.8% (inactive). The inhibition in assay [7] was -2.97% (inactive); in assay [8], 8.57% (inactive).

Turning to `O=C(CCN1C(=O)C2C3C=CC(C3)C2C1=O)Nc1c(F)cc(F)cc1Br` (stereo not given), the viability was 99.5% in assay [1]; 99.5% (inactive) in assay [3]; 90.2% (inactive) in assay [4]; 103% (inactive) in assay [5]; 82.6% in assay [6] (setting [9]); 103% in assay [6] (setting [10]). Also, the Her2 level in assay [2] was 91.5% (inactive). For the same compound, the differential viability (reversal) in assay [6] (H69AR cells + 2 uM doxorubicin) was 20.3% (inactive). Besides, the inhibition in assay [7] was 1.08% (inactive); in assay [8] it was -4.13% (inactive).

For the compound `CCC1C(=O)n2nc(-c3ccccc3)cc2N=C1C` (stereo not given), the viability in assay [1] is 106%; in assay [3] it was 106% (inactive); in assay [4] it was 86.9% (inactive); in assay [5], 99% (inactive); in assay [6] (setting [9]), 90.2%; in assay [6] (setting [10]), 99%. The Her2 level in assay [2] was 66.5% (inactive). Also, the differential viability (reversal) in assay [6] (H69AR cells + 2 uM doxorubicin) was 8.73% (inactive). Besides, the inhibition in assay [7] was -0.39% (inactive); in assay [8] it was -3.17% (inactive).

On to `CCOC(=O)C1=C(NC#N)OC(C)=C(C)C1c1ccc(O)cc1` (stereo not given), for which the viability in assay [1] is 92.5%; in assay [3] it was 92.5% (inactive); in assay [4], 95.1% (inactive); in assay [5] it was 90.3% (inactive); in assay [6] (setting [9]), 86.4%; in assay [6] (setting [10]) it was 90.3%. Further, the Her2 level in assay [2] was 79% (inactive). For the same compound, in assay [6] (H69AR cells + 2 uM doxorubicin), the differential viability (reversal) was 3.92% (inactive). In addition, the inhibition in assay [7] is 0.27% (inactive); in assay [8], 0.65% (inactive).

For the compound `Nc1sccc1C(=O)c1ccc(Cl)cc1`, the viability in assay [1] was 100%; in assay [3], 100% (inactive); in assay [4], 82.9% (inactive); in assay [5], 90.2% (inactive); in assay [6] (setting [9]), 85.3%; in assay [6] (setting [10]) it was 90.2%. Besides, the Her2 level in assay [2] was 85% (inactive). In addition, the differential viability (reversal) in assay [6] (H69AR cells + 2 uM doxorubicin) was 4.88% (inactive). Besides, the figures for the inhibition in assay [7] and in assay [8] were 0% (inactive) and -4.17% (inactive), respectively.

Turning to `NC(=O)c1c(-c2ccccc2)oc2ccc(O)cc12`, the viability in assay [1] is 121%; in assay [3], 121% (inactive); in assay [4], 96.2% (inactive); in assay [5], 90.4% (inactive); in assay [6] (setting [9]), 77%; in assay [6] (setting [10]), 90.4%. In assay [2], the Her2 level is 88% (inactive). In addition, the differential viability (reversal) in assay [6] (H69AR cells + 2 uM doxorubicin) was 13.4% (inactive). The results for the inhibition in assay [7] and in assay [8] were 1.18% (inactive) and -9.82% (inactive), respectively.

Turning to `CCOc1ccc(NCCC(=O)c2ccc3c(c2)OCO3)cc1`, the viability in assay [1] is 90%; in assay [3], 90% (inactive); in assay [4] it was 75.7% (inactive); in assay [5], 66.1% (inactive); in assay [6] (setting [9]), 79.6%; in assay [6] (setting [10]) it was 66.1%. In assay [2], the Her2 level is 84.5% (inactive). Also, the differential viability (reversal) in assay [6] (H69AR cells + 2 uM doxorubicin) is -13.5% (inactive). In addition, the inhibition in assay [7] is -6.71% (inactive); in assay [8], -5.5% (inactive).

For `Oc1cc(NCc2cccnc2)ccc1-c1nc2ccccc2o1`, the viability in assay [1] was 86.5%; in assay [3], 86.5% (inactive); in assay [4], 97.2% (inactive); in assay [5] it was 82.7% (inactive); in assay [6] (setting [9]), 90.1%; in assay [6] (setting [10]) it was 82.7%. Further, the Her2 level in assay [2] is 94% (inactive). In addition, the differential viability (reversal) in assay [6] (H69AR cells + 2 uM doxorubicin) is -7.37% (inactive). Also, the results for the inhibition in assay [7] and in assay [8] were 1.17% (inactive) and 10.8% (inactive), respectively.

For the compound `CCn1c(=O)c(C(=O)NCc2ccc(OC)cc2)c(O)c2ccccc21`, the viability was 86.5% in assay [1]; 86.5% (inactive) in assay [3]; 46.7% (inactive) in assay [4]; 73.2% (inactive) in assay [5]; 86.7% in assay [6] (setting [9]); 73.2% in assay [6] (setting [10]). In addition, in assay [2], the Her2 level was 89.5% (inactive). Also, the differential viability (reversal) in assay [6] (H69AR cells + 2 uM doxorubicin) was -13.4% (inactive). Moreover, the inhibition in assay [7] was -3.46% (inactive); in assay [8] it was -8.5% (inactive).

Regarding `CCOc1ccc(S(=O)(=O)NCC2CCCO2)c2cccnc12` (stereo not given), the viability is 99% in assay [1]; 99% (inactive) in assay [3]; 93.8% (inactive) in assay [4]; 93.6% (inactive) in assay [5]; 87.1% in assay [6] (setting [9]); 93.6% in assay [6] (setting [10]). The Her2 level in assay [2] was 99.5% (inactive). For the same compound, the differential viability (reversal) in assay [6] (H69AR cells + 2 uM doxorubicin) is 6.55% (inactive). In addition, the inhibition is 0.13% (inactive) in assay [7] and 5.08% (inactive) in assay [8].

As usually defined, the viability is a read-out of living cells in per cent, often relative to untreated cells. What is called inhibition is the drop in the measured response relative to a control, in per cent.

(Values after PubChem BioAssay.)
